Results of several laboratories.
Compare with care: the assays were run in different laboratories.
Target: Mu-type opioid receptor (Oprm1, Rattus norvegicus, UniProt P33535)

SMILES	effect on	method	notes	Ki [nM]
C[C@@H](NC(=O)[C@@H](N)Cc1ccc(O)cc1)C(=O)NCC(=O)N[C@@H](Cc1ccc(Cl)cc1)C(=O)N(C)CCC[C@@]1(c2ccc(F)cc2)OCc2cc(C#N)ccc21	cell-free assay			7
Cc1cccc(Cc2ccc3c(c2)CN(C(=O)[C@@H](N)Cc2c(C)cc(O)cc2C)CC3)c1	ligand displacement	radioligand	cell membranes	3.1
Oc1cccc([C@@]23CCC[C@@H]([C@@H]2O)N(CC=Cc2ccccc2)CC3)c1	ligand displacement	radioligand		25
C[C@@H](NC(=O)C[C@@H](N)Cc1ccc(O)cc1)C(=O)NCC(=O)N[C@@H](Cc1ccccc1)C(=O)NNC(=O)[C@H](Cc1ccccc1)NC(=O)CNC(=O)[C@@H](C)NC(=O)C[C@@H](N)Cc1ccc(O)cc1	ligand displacement	radioligand		62
CCc1cccc(C)c1C[C@H](NC(=O)[C@@H](CCCNC(=N)N)NC(=O)[C@@H](N)Cc1c(C)cc(O)cc1C)C(=O)N[C@@H](CCCCN)C(N)=O	ligand displacement	radioligand	cell membranes	0.0958
Cc1cc(O)cc(C)c1C[C@H](N)C(=O)N1CCc2ccc(Cc3ccc([N+](=O)[O-])cc3)cc2C1	ligand displacement	radioligand	cell membranes	2.6
Cc1cc(O)cc(C)c1C[C@H](N)C(=O)N[C@H](C)C(=O)NCC(=O)N[C@@H](Cc1ccc(Cl)cc1)C(=O)N(C)CCC[C@@]1(c2ccc(F)cc2)OCc2cc(C#N)ccc21	cell-free assay			12
Cc1cc(O)cc(C)c1C[C@H](C)C(=O)N[C@@H]1C/C=C\CC[C@@H](C(N)=O)NC(=O)[C@H](Cc2ccccc2)NC(=O)[C@H](Cc2ccccc2)NC1=O	ligand displacement	radioligand	cell membranes	7.44
Cc1cc(O)cc(C)c1C[C@H](N)C(=O)N[C@H](CCCNC(=N)N)C(=O)N[C@@H](Cc1c[nH]c2ccccc12)C(=O)N[C@@H](CCCCN)C(N)=O	ligand displacement	radioligand	cell membranes	0.0991
Cc1cc(O)cc(C)c1C[C@H](N)C(=O)N1CCc2ccc(Cc3cccc(N)c3)cc2C1	ligand displacement	radioligand	cell membranes	9.7
Cc1cc(O)cc(C)c1C[C@H](C)C(=O)N[C@@H]1CCCCC[C@@H](C(N)=O)NC(=O)[C@H](Cc2ccccc2)NC(=O)[C@H](Cc2ccccc2)NC1=O	ligand displacement	radioligand	cell membranes	18.3
C[C@@H](NC(=O)[C@@H](N)Cc1ccc(O)cc1)C(=O)NCC(=O)N[C@@H](Cc1ccccc1)C(=O)N(C)CCC[C@@]1(c2ccc(F)cc2)OCc2cc(C#N)ccc21	cell-free assay			88
Cc1cc(O)cc(C)c1C[C@H](N)C(=O)N[C@H](CCCNC(=N)N)C(=O)N[C@@H](Cc1c(C)cccc1C(C)C)C(=O)N[C@@H](CCCCN)C(N)=O	ligand displacement	radioligand	cell membranes	0.155
Cc1ccccc1Cc1ccc2c(c1)CN(C(=O)[C@@H](N)Cc1c(C)cc(O)cc1C)CC2	ligand displacement	radioligand	cell membranes	2.5
